From PubChem BioAssay
Sampled rows, rich in hits. Any-hit rate of the full collection: about 2.6%.
NR2E3 ag-1 – activates human photoreceptor nuclear receptor NR2E3; Q9Y5X4; 320,000 tested, 0.12% active; GST-NR2E3/biotin-RetCOR TR-FRET, 1536-well; inhibition of corepressor binding, % at 4.78 µM;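 active means percent inhibition above the cutoff of mean plus 3 SD of all tested compounds, set per screening campaign, cut at about 20% in these data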;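 further: 0% = DMSO wells and 100% = biotin wells as full block of FRET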
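Material: NR2E3–RetCOR corepressor complex | Quantity: 1.35 nM GST-tagged NR2E3 final | Schedule: 5 h at 4 °C | Replication: Singlicate compound wells | Reagent: RetCOR corepressor, biotinylated, 7 nM | Controls: Biotin wells as high control, 0.6% DMSO wells as low control | Signal: TR-FRET, Eu(K)-anti-GST donor, streptavidin-D2 acceptor, ex 340, em 617/671 nm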
NR2E3 ag-2 – activates human NR2E3 receptor; Q9Y5X4; CHO-S Gal4-NCOR/VP16-NR2E3 two-hybrid, luciferase; inhibition of corepressor binding, % at 3.98 µM; 360,000 tested, 0.35% active; AID 602229;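 active means inhibition above the mean of all tested compounds plus 3 SD, cut at about 70% in these data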;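 further: 0% = DMSO with NR2E3 transfected cells and 100% = cells lacking NR2E3 construct; higher means lower luciferase signal from less NR2E3 corepressor binding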
rCAG RNA binder – molecules binding r(CAG) RNA repeats | r(CAG) RNA repeat, TO-PRO-1 dye displacement fluorescence | inhibition, % at 3 µM | 370,000 tested, 1.3% active;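 active means inhibition above the plate cutoff, the mean of all test compounds on that plate plus 3 SD, cut at about 35% in these data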;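 further: 0% = DMSO alone and 100% = 100 µM mitoxantrone as full dye displacement; higher means more dye released from RNA so lower well fluorescence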
Rev-erbA mod – modulators of human Rev-erb alpha DNA binding; P20393; Rev-erbα–FITC-DNA binding, fluorescence polarization, 90 min; activity, % at 10 µM; 370,000 tested, 0.79% active;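 active means activity above about 14%, limit read from the data; passing the limit was not always enough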;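 further: 0% = DMSO wells with 35 nM protein and 100% = DMSO wells with 750 nM protein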
Target sequence (P20393 whole entry, looked up): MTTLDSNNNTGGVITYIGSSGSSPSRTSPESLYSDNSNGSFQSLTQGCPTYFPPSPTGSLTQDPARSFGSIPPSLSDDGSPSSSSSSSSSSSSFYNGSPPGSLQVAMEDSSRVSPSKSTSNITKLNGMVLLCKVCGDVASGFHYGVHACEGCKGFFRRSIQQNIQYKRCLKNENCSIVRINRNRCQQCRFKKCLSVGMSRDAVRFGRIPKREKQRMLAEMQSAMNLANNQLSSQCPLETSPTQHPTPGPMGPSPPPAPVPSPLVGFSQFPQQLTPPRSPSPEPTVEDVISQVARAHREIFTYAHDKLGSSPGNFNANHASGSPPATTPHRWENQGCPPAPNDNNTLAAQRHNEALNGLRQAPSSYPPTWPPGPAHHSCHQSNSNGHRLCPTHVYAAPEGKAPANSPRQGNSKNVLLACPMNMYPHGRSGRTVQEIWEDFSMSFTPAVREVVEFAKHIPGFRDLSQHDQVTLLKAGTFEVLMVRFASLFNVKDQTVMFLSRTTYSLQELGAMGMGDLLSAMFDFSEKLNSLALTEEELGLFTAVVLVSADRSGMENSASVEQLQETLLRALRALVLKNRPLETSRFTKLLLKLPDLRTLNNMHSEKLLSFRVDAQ
PG9 Ab binder – small molecules binding HIV-1 gp120 antibody PG9; TR-FRET gp120-PG9 antibody binding; inhibition, % at 6.7 µM; 360,000 tested, 0.43% active; AID 624416; in the data active means inhibition above about 8.5%
rCAG bind conf – r(CAG) RNA repeat binding, confirmation; shares compounds with rCAG RNA binder; TO-PRO-1 dye displacement fluorescence; inhibition, % at 3 µM; 4,300 tested, 70% active; AID 652065;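 active means inhibition above a per-plate cutoff, the mean inhibition of sample wells plus 3 SD, cut at about 35% in these data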;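 further: loss of TO-PRO-1 fluorescence as compound displaces dye from 1x1 AA loop RNA; 0% = DMSO only wells and 100% = 100 µM mitoxantrone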
dCAG dye counter – counter-screen for rCAG RNA binders: DNA CAG dye complex inhibitors; 4,300 tested, 94% active; d(CAG) DNA oligo TO-PRO-1 dye displacement, fluorescence; shares compounds with rCAG RNA binder; inhibition, % at 3 µM;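 active means inhibition above its plate's cutoff, the mean test-well inhibition plus 3 SD, cut at about 4.8% in these data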;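 further: 0% = DNA dye mix with DMSO and 100% = 100 µM mitoxantrone; hits displace the dye from DNA and so lower well fluorescence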
DNA CAG DR – disrupts DNA CAG TO-PRO-1 complex in dose response; AID 686960; 250 tested, 20% active; DNA CAG/GTC duplex TO-PRO-1 dye displacement fluorescence; shares compounds with rCAG RNA binder; IC50, µM; in the data active means IC50 below about 10 µM
An asterisk follows results filed as active.

`CNc1cncc(-c2cccc(C(=O)NC3CC3)c2)n1` gave NR2E3 ag-2 -26, rCAG RNA binder 0, Rev-erbA mod -4 and PG9 Ab binder 0.
Cc1ccc(S(=O)(=O)Nc2cccc3ncccc23)cc1 was read as NR2E3 ag-1 0, NR2E3 ag-2 13, rCAG RNA binder -2, Rev-erbA mod -3 and PG9 Ab binder 0.
`Cc1ccc(S(=O)(=O)Nc2nc(C)c(C(=O)Nc3ccccc3)s2)cc1` gave NR2E3 ag-1 4, NR2E3 ag-2 -2, rCAG RNA binder 36*, Rev-erbA mod -1, PG9 Ab binder 0, rCAG bind conf 19 and dCAG dye counter 2.
For COc1ccccc1C(=O)COC(=O)c1ccc(-n2cnnn2)cc1 the results were NR2E3 ag-1 1, NR2E3 ag-2 -45, rCAG RNA binder 6, Rev-erbA mod -3 and PG9 Ab binder 0.
COCCCNC(=O)C[C@@H]1C[C@@]2(C(=O)OC)CCCCC=C2N(Cc2ccc(Cl)cc2Cl)C1=O was read as NR2E3 ag-2 -19, rCAG RNA binder 2, Rev-erbA mod -4 and PG9 Ab binder 1.
For Cc1ccc(C)c(OCC(=O)NC(Cc2c[nH]c3ccccc23)C(=O)O)c1 (stereo not given) the results were NR2E3 ag-1 4, NR2E3 ag-2 -22, rCAG RNA binder 20, Rev-erbA mod -1 and PG9 Ab binder 0.
For CC(C)(C)C(=O)NC1=NN(c2c(Cl)cc(Cl)cc2Cl)C(=O)C1 the results were NR2E3 ag-1 2, NR2E3 ag-2 21, rCAG RNA binder 44*, Rev-erbA mod -4, PG9 Ab binder -1, rCAG bind conf 5 and dCAG dye counter 4.
Screening O=c1cc(-c2ccccc2Cl)oc2ccc([N+](=O)[O-])c(O)c12 returned NR2E3 ag-1 3, NR2E3 ag-2 -3, rCAG RNA binder 1, Rev-erbA mod -7 and PG9 Ab binder 0.
CC1CCN(c2ccc(C(=O)O)cc2NS(=O)(=O)c2ccc(Cl)s2)CC1 was read as rCAG RNA binder 29 and Rev-erbA mod 1.
For O=C(CCCN1C(=O)/C(=C/c2ccccc2)SC1=S)Nc1ccc(C(=O)O)c(O)c1 the results were NR2E3 ag-1 2, NR2E3 ag-2 23, rCAG RNA binder 83*, Rev-erbA mod -6, PG9 Ab binder 0, rCAG bind conf 80* and dCAG dye counter 36*.
Screening O=C(O)C(=Cc1ccc([N+](=O)[O-])cc1)c1ccccc1 returned rCAG RNA binder 1, Rev-erbA mod -2 and PG9 Ab binder -2.
`CCN(CC)S(=O)(=O)c1ccc(S(=O)(=O)Nc2ccc3c(c2)oc2ccccc23)cc1` gave NR2E3 ag-1 -2, NR2E3 ag-2 17, rCAG RNA binder 56*, Rev-erbA mod 3, PG9 Ab binder 2, rCAG bind conf 51* and dCAG dye counter 18*.
For CCOc1cccc(NC(=O)CSc2sc3c(O)cc(=O)[nH]c3c2C#N)c1 the results were NR2E3 ag-1 1, NR2E3 ag-2 -19, rCAG RNA binder 39*, Rev-erbA mod 1, PG9 Ab binder -1, rCAG bind conf 23 and dCAG dye counter 9.4*.
Screening N#CCCCCn1ccc(NC(=O)c2ccc(Cl)cc2O)n1 returned NR2E3 ag-1 1, NR2E3 ag-2 -33, rCAG RNA binder 15, Rev-erbA mod 2 and PG9 Ab binder -1.
Screening Cc1cc(C)c(S(=O)(=O)NCCc2ccncc2)c(C)c1 returned NR2E3 ag-1 3, NR2E3 ag-2 20, rCAG RNA binder -5, Rev-erbA mod -3 and PG9 Ab binder -1.
For COc1cccc(/C=C2\SC(=S)N(C(Cc3ccccc3)C(=O)O)C2=O)c1 (stereo not given) the results were NR2E3 ag-1 2, NR2E3 ag-2 -6, rCAG RNA binder 69*, Rev-erbA mod -2, PG9 Ab binder -1, rCAG bind conf 78*, dCAG dye counter 31* and DNA CAG DR inactive.
Screening O=C(NCCN1CCOCC1)c1cc(-c2ccc(Br)cc2)on1 returned NR2E3 ag-1 5, NR2E3 ag-2 -11, rCAG RNA binder 2, Rev-erbA mod -2 and PG9 Ab binder 1.
For CC(C)Oc1cccc(-c2n[nH]c(=S)n2N=Cc2ccc(OCc3ccccc3)cc2)c1 the results were rCAG RNA binder 51*, Rev-erbA mod 1, rCAG bind conf 52* and dCAG dye counter 26*.
For CC1(C(=O)NS(=O)(=O)c2cccc(C#N)c2)CCN1C(=O)Cc1ccc(-c2ccccc2)cc1 (stereo not given) the results were NR2E3 ag-2 -1, rCAG RNA binder 41*, Rev-erbA mod -4, PG9 Ab binder 0, rCAG bind conf 44* and dCAG dye counter 11*.
`O=C1NC(=Nc2ccccc2Cl)S/C1=C\c1cccc([N+](=O)[O-])c1` gave NR2E3 ag-1 3, NR2E3 ag-2 3, rCAG RNA binder 54*, Rev-erbA mod -1, PG9 Ab binder -1, rCAG bind conf 67* and dCAG dye counter 26*.
O=C(O)CC/C(=C\c1ccc(N2CCCC2)c([N+](=O)[O-])c1)c1nc2ccccc2s1 was read as NR2E3 ag-1 5, NR2E3 ag-2 -20, rCAG RNA binder 70*, Rev-erbA mod -2, PG9 Ab binder 1, rCAG bind conf 89* and dCAG dye counter 53*.
Screening O=C(O)CCN1C(=O)c2ccc(NC(=O)c3ccco3)cc2C1=O returned NR2E3 ag-1 1, NR2E3 ag-2 -4, rCAG RNA binder 0, Rev-erbA mod -4 and PG9 Ab binder -2.
Screening Cc1ccc(-c2cc(C(=O)Nc3ccc(S(=O)(=O)Nc4onc(C)c4C)cc3)c3ccccc3n2)cc1 returned NR2E3 ag-1 2, NR2E3 ag-2 -20, rCAG RNA binder 87*, Rev-erbA mod -4, PG9 Ab binder -4, rCAG bind conf 86* and dCAG dye counter 61*.
For CC(C)CCN1C(=O)c2ccc(C(=O)Nc3ccc(Br)cc3C(=O)O)cc2C1=O the results were NR2E3 ag-1 2, NR2E3 ag-2 6, rCAG RNA binder 63*, Rev-erbA mod -8, PG9 Ab binder 0, rCAG bind conf 79* and dCAG dye counter 73*.
Screening Cc1noc(C)c1CSCC(=O)Nc1nc2c(F)cc(F)cc2s1 returned NR2E3 ag-1 1, NR2E3 ag-2 -12, rCAG RNA binder 36*, Rev-erbA mod -11, PG9 Ab binder 0, rCAG bind conf 29 and dCAG dye counter 18*.
COc1cc(/C=C2/C(=O)N(c3ccc(C)c(C)c3)N=C2C)cc([N+](=O)[O-])c1O was read as NR2E3 ag-1 0, NR2E3 ag-2 -8, rCAG RNA binder 37*, Rev-erbA mod 1, PG9 Ab binder 0, rCAG bind conf 46* and dCAG dye counter 12*.
